This passage reports IC50, Ratio IC50 and Activity results from ChEMBL document CHEMBL1138205, “Novel heterobivalent tacrine derivatives as cholinesterase inhibitors with notable selectivity toward butyrylcholinesterase” (J Med Chem, 2006).

The target in test [1] is T1, Acetylcholinesterase (Homo sapiens, UniProt P22303). In words: Inhibition of human AChE. The gist of the method:
(§1)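 Ellman-type spectrophotometric assay at 412 nm in 100 mM sodium phosphate, 100 mM NaCl, pH 7.3, with DTNB. Enzymes: E. electricus AChE (soluble G4), recombinant T. californica AChE (Pichia pastoris, G4), recombinant human AChE (HEK 293, G2/G4), human plasma BChE (G4). Enzyme (~3 U/mL stock) and inhibitor preincubated 15 min at 25 °C. Acetylthiocholine (AChE) or butyrylthiocholine (BChE) then started the reaction. IC50 in duplicate from ≥4 inhibitor concentrations.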

The target in test [2] is Cholinesterases; ACHE & BCHE (Homo sapiens) (UniProt P06276+P22303). Kind of test: Selectivity for human BChE over human AChE. Put shortly: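 Ratio of IC50 for recombinant human AChE to IC50 for human plasma BChE. Both were measured by DTNB absorbance at 412 nm, pH 7.3, after 15 min enzyme–inhibitor preincubation at 25 °C. Acetyl- or butyrylthiocholine served as substrate. Each IC50 in duplicate from ≥4 inhibitor concentrations.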

Test [3] deals with Cholinesterase (Homo sapiens, UniProt P06276). In words: Inhibition of human plasma BChE. The test is classed as cell-free. The gist of the method:
as §1

Test [4] addresses Acetylcholinesterase (Torpedo californica, UniProt P04058). In words: Inhibition of Torpedo californica AChE. Further details: species or system Tetronarce californica. Put shortly: as §1
The target of test [5] is Acetylcholinesterase (Electrophorus electricus, UniProt O42275). Kind of test: (§2) Inhibition of Electrophorus electricus AChE.
Test [6] addresses T1, Acetylcholinesterase. In words: Inhibition of human AChE at 100 uM.
In test [7] the target is Acetylcholinesterase (Electrophorus electricus) (UniProt O42275). In words: Inhibition of Electrophorus electricus AChE at 100 uM.
The target is the same in test [8]. The description is as §2.

One may read the IC50 as the concentration that inhibits the measured activity by half. A higher IC50 goes with a need for much substance.

Activity calls are given as the source filed them. The rule behind the calls is not given here.

Cholinesterases; ACHE & BCHE (Homo sapiens), sequence (P06276 whole entry, looked up): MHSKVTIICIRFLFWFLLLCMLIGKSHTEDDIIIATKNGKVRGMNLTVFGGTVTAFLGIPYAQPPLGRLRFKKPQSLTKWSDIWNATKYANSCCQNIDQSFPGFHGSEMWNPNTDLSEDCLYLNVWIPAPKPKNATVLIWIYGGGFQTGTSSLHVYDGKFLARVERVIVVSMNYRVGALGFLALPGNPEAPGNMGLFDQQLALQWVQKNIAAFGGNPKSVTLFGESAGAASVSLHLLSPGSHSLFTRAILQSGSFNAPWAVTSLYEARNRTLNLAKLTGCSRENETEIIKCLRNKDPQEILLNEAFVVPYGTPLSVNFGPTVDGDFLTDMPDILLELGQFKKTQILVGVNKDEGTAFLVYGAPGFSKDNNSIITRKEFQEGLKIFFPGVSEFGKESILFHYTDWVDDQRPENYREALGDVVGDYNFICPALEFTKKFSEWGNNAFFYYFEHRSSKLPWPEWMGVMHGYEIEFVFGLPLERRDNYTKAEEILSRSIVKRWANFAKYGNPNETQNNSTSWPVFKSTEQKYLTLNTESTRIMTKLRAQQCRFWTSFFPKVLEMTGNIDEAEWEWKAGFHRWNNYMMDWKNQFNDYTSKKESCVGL
Cholinesterases; ACHE & BCHE (Homo sapiens), sequence (P22303 whole entry, looked up): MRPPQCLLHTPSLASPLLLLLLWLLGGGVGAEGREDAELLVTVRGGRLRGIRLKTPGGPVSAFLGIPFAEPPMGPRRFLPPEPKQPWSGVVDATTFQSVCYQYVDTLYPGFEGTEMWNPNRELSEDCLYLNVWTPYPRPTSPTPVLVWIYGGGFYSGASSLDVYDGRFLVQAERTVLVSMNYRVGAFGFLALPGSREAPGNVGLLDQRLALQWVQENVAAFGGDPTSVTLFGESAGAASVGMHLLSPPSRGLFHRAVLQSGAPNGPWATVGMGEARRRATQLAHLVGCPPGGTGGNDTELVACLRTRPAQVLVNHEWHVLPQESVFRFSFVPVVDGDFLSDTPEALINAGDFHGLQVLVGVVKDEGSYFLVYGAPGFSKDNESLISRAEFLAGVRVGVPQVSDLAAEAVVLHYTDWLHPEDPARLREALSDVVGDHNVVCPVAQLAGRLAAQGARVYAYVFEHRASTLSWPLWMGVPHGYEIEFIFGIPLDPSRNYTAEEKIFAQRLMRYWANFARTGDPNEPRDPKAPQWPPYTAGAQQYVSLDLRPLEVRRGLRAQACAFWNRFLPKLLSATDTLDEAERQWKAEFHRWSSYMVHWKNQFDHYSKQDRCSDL
Cholinesterase, sequence (P06276 whole entry): as the sequence (P06276 whole entry, looked up) above
Acetylcholinesterase (Electrophorus electricus, UniProt O42275), sequence (O42275 whole entry): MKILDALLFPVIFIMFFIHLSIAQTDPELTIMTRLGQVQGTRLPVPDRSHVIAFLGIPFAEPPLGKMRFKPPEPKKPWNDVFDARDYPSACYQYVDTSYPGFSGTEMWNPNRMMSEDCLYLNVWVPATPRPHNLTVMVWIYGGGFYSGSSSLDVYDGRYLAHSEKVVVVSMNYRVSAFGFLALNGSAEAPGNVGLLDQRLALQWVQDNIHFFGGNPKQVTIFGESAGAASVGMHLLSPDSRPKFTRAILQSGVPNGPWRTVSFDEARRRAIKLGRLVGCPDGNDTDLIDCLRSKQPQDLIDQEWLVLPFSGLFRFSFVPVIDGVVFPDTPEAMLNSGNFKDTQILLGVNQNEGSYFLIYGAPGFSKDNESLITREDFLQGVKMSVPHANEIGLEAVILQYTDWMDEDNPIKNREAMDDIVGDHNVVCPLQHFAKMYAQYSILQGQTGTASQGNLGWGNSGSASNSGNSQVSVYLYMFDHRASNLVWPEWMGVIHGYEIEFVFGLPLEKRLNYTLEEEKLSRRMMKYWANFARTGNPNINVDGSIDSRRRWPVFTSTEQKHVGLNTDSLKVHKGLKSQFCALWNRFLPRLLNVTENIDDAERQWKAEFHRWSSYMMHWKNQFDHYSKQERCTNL
T1 sequence (P22303 whole entry): as the sequence (P22303 whole entry, looked up) above
Acetylcholinesterase (Torpedo californica, UniProt P04058), sequence (P04058 whole entry): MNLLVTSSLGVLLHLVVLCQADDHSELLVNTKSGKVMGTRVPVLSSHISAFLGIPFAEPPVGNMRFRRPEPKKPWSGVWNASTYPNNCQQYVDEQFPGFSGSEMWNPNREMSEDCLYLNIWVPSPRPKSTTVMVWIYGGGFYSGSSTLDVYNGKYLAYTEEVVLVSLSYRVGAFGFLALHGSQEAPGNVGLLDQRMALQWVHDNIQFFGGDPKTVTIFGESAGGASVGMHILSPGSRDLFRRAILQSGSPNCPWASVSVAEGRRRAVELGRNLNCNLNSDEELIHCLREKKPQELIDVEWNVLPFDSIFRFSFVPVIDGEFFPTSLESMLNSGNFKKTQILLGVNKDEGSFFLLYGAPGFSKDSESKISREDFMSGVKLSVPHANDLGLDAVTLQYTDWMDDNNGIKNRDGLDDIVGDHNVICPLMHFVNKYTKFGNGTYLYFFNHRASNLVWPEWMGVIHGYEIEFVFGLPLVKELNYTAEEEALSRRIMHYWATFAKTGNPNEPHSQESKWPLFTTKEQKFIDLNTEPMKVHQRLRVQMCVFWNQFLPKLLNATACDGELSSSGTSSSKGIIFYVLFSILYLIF
Acetylcholinesterase (Electrophorus electricus), sequence (O42275 24-633 limits assumed): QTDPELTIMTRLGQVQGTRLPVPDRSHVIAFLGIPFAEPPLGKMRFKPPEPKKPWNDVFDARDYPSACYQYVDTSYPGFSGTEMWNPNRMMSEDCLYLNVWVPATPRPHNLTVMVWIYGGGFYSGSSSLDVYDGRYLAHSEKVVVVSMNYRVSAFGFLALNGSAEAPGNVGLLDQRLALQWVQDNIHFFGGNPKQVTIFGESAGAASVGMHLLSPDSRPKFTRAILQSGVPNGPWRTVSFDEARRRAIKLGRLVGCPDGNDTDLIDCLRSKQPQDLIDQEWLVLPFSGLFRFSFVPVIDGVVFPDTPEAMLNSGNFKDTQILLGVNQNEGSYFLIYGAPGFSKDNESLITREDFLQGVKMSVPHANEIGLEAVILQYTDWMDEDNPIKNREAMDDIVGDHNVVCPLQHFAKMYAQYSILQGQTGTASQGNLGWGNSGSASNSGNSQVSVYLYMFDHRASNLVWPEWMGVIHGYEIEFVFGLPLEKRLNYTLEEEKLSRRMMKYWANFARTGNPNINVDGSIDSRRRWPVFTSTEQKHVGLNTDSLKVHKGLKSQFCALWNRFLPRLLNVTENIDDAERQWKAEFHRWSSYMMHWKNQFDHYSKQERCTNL

As to `COc1cc(CCC(=O)NCC(=O)NNc2c3c(nc4ccccc24)CCCC3)cc(OC)c1OC`, the IC50 was 40.7 nM in test [1], 24 nM in test [3], 40.1 nM in test [4] and 122 nM in test [5]. The Ratio IC50 in test [2] is 1.7.

Turning to `COc1cc(C(=O)NNc2c3c(nc4ccccc24)CCCC3)cc(OC)c1OC`, the IC50 in test [1] was found to be 386 nM; in test [3], 1.7 nM; in test [4], 21.1 nM; in test [5], 2260 nM. Besides, the Ratio IC50 in test [2] is 227.

Consider `COc1cc(C(=O)NCCCCCCCC(=O)NN)cc(OC)c1OC`, for which, in test [5], it took 18000 nM to reach half-maximal inhibition (IC50).

Regarding `COc1cc(CCC(=O)NNc2c3c(nc4ccccc24)CCCC3)cc(OC)c1OC`, the IC50 is 365 nM in test [1], 12.1 nM in test [3] and 40.1 nM in test [4]. Besides, in test [2], the Ratio IC50 is 30.2.

The compound `CCOCC(=O)CCCCCCCNC(=O)c1cc(OC)c(OC)c(OC)c1` yielded a 50% inhibitory concentration (IC50) in test [5] above 250000 nM.

Take `COc1cc(CCC(=O)NCCCC(=O)NNc2c3c(nc4ccccc24)CCCC3)cc(OC)c1OC`: the IC50 in test [1] came out at 72.1 nM; in test [3], 0.226 nM; in test [4], 158 nM; in test [5], 52.1 nM. The Ratio IC50 in test [2] was found to be 319.

Turning to `COc1cc(CCC(=O)NCCCCCC(=O)NNc2c3c(nc4ccccc24)CCCC3)cc(OC)c1OC`, the IC50 was 8.39 nM in test [1], 0.141 nM in test [3], 39.8 nM in test [4] and 20.2 nM in test [5]. Moreover, the Ratio IC50 in test [2] was 59.5.

Consider `CCN(CC)C(C)C(=O)N1c2ccccc2Sc2ccccc21` (stereo not drawn), for which the Ratio IC50 in test [2] amounted to 12000. Besides, the outcome in test [6] and in test [7] was inactive. Further, the IC50 in test [3] was 3370 nM; in test [4] it was 34700 nM.

The compound `NNc1c2c(nc3ccccc13)CCCC2` returned a half-maximal inhibitory concentration (IC50) in test [5] of 13000 nM.

On to `COc1cc(C(=O)NCCCCCCC(=O)NNc2c3c(nc4ccccc24)CCCC3)cc(OC)c1OC`, for which the IC50 in test [1] worked out at 5.65 nM; in test [3] it was 0.523 nM; in test [4], 25.2 nM; in test [5], 9.76 nM. Also, the Ratio IC50 in test [2] is 10.8.

Regarding `COc1cc(CCC(=O)NCCC(=O)NNc2c3c(nc4ccccc24)CCCC3)cc(OC)c1OC`, the IC50 in test [1] came to 135 nM; in test [3], 6.03 nM; in test [4], 68.9 nM; in test [5], 102 nM. Moreover, in test [2], the Ratio IC50 is 22.4.

Regarding `COc1cc(C(=O)NCCCCC(=O)NNc2c3c(nc4ccccc24)CCCC3)cc(OC)c1OC`, the IC50 in test [1] worked out at 17 nM; in test [3], 1.68 nM; in test [4], 18.1 nM; in test [5] it was 20.2 nM. In test [2], the Ratio IC50 worked out at 10.1.

As for `COc1cc(C(=O)NCCC(=O)NNc2c3c(nc4ccccc24)CCCC3)cc(OC)c1OC`, the IC50 turned out to be 89.2 nM in test [1], 12.8 nM in test [3], 49.5 nM in test [4] and 100 nM in test [5]. In addition, the Ratio IC50 in test [2] is 6.97.

Consider `COc1cc(C(=O)NCC(=O)NNc2c3c(nc4ccccc24)CCCC3)cc(OC)c1OC`, for which the IC50 in test [1] came out at 51.6 nM; in test [3] it was 27.6 nM; in test [4], 163 nM; in test [5], 104 nM. The Ratio IC50 in test [2] came out at 1.87.

Consider `COc1cc(C(=O)NCCCCCC(=O)NNc2c3c(nc4ccccc24)CCCC3)cc(OC)c1OC`, for which the IC50 was found to be 18.2 nM in test [1], 0.969 nM in test [3], 55.7 nM in test [4] and 20.1 nM in test [5]. The Ratio IC50 in test [2] is 18.8.

Turning to `COc1cc(C(=O)NCCCC(=O)NNc2c3c(nc4ccccc24)CCCC3)cc(OC)c1OC`, the IC50 in test [1] turned out to be 241 nM; in test [3], 7.13 nM; in test [4] it was 26.3 nM; in test [5], 60.5 nM. Further, the Ratio IC50 in test [2] was determined as 33.8.

For `COc1cc(CCC(=O)NCCCCC(=O)NNc2c3c(nc4ccccc24)CCCC3)cc(OC)c1OC`, the IC50 in test [1] came to 59 nM; in test [3], 0.139 nM; in test [4], 102 nM; in test [5], 54.7 nM. For the same compound, the Ratio IC50 in test [2] worked out at 424.

As for `COc1cc(C(=O)NCCCCCCCC(=O)NNc2c3c(nc4ccccc24)CCCC3)cc(OC)c1OC`, the half-inhibitory concentration (IC50) was determined as 5.24 nM in test [1], 0.293 nM in test [3], 17.2 nM in test [4] and 3.25 nM in test [5]. Besides, in test [2], the Ratio IC50 came out at 17.9. This compound also showed an Activity in test [8] of 3.23 nM.
